Measurements reported in ChEMBL document CHEMBL2346583, “Synthesis of new fluorinated, 2-substituted 5-pyrrolidinylsulfonyl isatin derivatives as caspase-3 and caspase-7 inhibitors: nonradioactive counterparts of putative PET-compatible apoptosis imaging agents” (Bioorg Med Chem, 2013).

Experiments:
Caspase-7 = target: T1, Caspase-7 (Homo sapiens, UniProt P55210); assay: Inhibition of human recombinant caspase 7 assessed as decrease in AMC release using Ac-Asp-Glu-Val-Asp-AMC as substrate preincubated with enzyme for 10 mins prior to substrate addition measured after 10 mins by fluorescence microplate analysis
T1 sequence (P55210 whole entry): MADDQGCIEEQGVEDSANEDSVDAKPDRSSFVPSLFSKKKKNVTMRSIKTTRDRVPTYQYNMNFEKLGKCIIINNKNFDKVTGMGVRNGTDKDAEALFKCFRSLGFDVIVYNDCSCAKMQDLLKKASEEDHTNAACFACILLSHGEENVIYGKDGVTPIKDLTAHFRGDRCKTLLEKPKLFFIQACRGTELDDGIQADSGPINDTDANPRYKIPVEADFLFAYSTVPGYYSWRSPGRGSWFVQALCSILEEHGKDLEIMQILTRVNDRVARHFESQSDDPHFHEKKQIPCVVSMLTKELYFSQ
Method in brief: (§1)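 Recombinant human caspase at 0.5 units per assay (defined as 500 pmol substrate converted in 60 min), diluted in reaction buffer. Compounds in DMSO, tested at final concentrations from 500 µM down to 5 pM in tenfold steps. Enzyme and compound pre-incubated for 10 min at 37 °C. AMC peptide substrate then added to a final 10 µM and reacted for 10 min. IC50 obtained by nonlinear regression.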

Caspase-6 = target: T2, Caspase-6 (Homo sapiens, UniProt P55212); assay: Inhibition of human recombinant caspase 6 assessed as decrease in AMC release using Ac-Val-Glu-Ile-Asp-AMC as substrate preincubated with enzyme for 10 mins prior to substrate addition measured after 10 mins by fluorescence microplate analysis; method in brief: as §1
T2 sequence (P55212 whole entry): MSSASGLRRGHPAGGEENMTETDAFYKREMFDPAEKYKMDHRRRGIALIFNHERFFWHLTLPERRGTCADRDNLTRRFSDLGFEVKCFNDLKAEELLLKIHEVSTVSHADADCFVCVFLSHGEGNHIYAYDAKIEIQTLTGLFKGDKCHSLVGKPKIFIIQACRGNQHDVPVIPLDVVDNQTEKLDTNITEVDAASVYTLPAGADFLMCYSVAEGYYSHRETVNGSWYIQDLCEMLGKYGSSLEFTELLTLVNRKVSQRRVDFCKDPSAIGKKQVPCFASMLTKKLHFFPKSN

Caspase-3 = target: T3, Caspase-3 (Homo sapiens, UniProt P42574); assay: Inhibition of human recombinant caspase 3 assessed as decrease in AMC release using Ac-Asp-Glu-Val-Asp-AMC as substrate preincubated with enzyme for 10 mins prior to substrate addition measured after 10 mins by fluorescence microplate analysis; method in brief: as §1
T3 sequence (P42574 whole entry): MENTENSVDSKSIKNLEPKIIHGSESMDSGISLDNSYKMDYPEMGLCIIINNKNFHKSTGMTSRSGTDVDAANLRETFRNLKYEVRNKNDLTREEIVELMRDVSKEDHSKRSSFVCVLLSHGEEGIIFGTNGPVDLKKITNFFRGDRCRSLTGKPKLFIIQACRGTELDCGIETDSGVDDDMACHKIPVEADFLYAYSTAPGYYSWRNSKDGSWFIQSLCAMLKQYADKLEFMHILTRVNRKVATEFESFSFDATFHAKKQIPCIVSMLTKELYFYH

Caspase-1 = target: T4, Caspase-1 (Homo sapiens, UniProt P29466); assay: Inhibition of human recombinant caspase 1 assessed as decrease in AMC release using Ac-Tyr-Val-Ala-Asp-AMC as substrate preincubated with enzyme for 10 mins prior to substrate addition measured after 10 mins by fluorescence microplate analysis; method in brief: as §1
T4 sequence (P29466 whole entry): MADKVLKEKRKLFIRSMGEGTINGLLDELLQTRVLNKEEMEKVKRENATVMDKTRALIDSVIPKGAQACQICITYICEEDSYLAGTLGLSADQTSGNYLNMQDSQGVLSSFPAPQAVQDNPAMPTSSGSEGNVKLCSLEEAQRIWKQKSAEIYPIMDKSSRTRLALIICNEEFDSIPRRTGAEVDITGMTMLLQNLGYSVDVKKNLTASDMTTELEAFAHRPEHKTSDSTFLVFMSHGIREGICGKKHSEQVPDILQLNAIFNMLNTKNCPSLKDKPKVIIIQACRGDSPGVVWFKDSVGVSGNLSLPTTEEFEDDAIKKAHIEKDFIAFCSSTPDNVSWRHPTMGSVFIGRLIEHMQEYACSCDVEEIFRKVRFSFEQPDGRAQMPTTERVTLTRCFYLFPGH

Compound | IC50 (Caspase-7) [nM] | IC50 (Caspase-6) [µM] | IC50 (Caspase-3) [nM] | IC50 (Caspase-1) [µM]
O=C1Nc2ccc(S(=O)(=O)N3CCC[C@H]3COCC(F)(F)F)cc2C1=O | 1420 | > 500 | 1060 | 14.7
CCCCN1C(=O)C(=O)c2cc(S(=O)(=O)N3CCCC3CCCOC)ccc21 (racemic) | 515 | > 500 | 170 | > 500
CCCCN1C(=O)C(=O)c2cc(S(=O)(=O)N3CCC[C@H]3CCOC)ccc21 | 24.6 | > 500 | 94.3 | 15.5
COCC[C@@H]1CCCN1S(=O)(=O)c1ccc2c(c1)C(=O)C(=O)N2 | 540 | > 500 | 349 | 12.1
CCCCN1C(=O)C(=O)c2cc(S(=O)(=O)N3CCC[C@H]3COCCF)ccc21 | 39.6 | > 500 | 4.79 | 24.7
O=C1C(=O)N(CCCCF)c2ccc(S(=O)(=O)N3CCC[C@H]3COCCF)cc21 | 9.68 | > 500 | 74.3 | 45.8
COCCCC1CCCN1S(=O)(=O)c1ccc2c(c1)C(=O)C(=O)N2 (racemic) | 125 | > 500 | 1580 | 11.6
COCC[C@@H]1CCCN1S(=O)(=O)c1ccc2c(c1)C(=O)C(=O)N2CCCCF | 12.3 | 1.03 | 92.3 | 7.34
CCOC[C@@H]1CCCN1S(=O)(=O)c1ccc2c(c1)C(=O)C(=O)N2CCCCF | 218 | > 500 | 365 | > 500
CCCCN1C(=O)C(=O)c2cc(S(=O)(=O)N3CCC[C@H]3COCC)ccc21 | 64.6 | 2.61 | 25.6 | 18.4
O=C1C(=O)N(CCCCF)c2ccc(S(=O)(=O)N3CCC[C@H]3COCC(F)(F)F)cc21 | 265 | > 500 | 149 | 30.7
CCOC[C@@H]1CCCN1S(=O)(=O)c1ccc2c(c1)C(=O)C(=O)N2 | 13.2 | > 500 | 1120 | > 500
O=C1Nc2ccc(S(=O)(=O)N3CCC[C@H]3COCCF)cc2C1=O | 1330 | > 500 | 346 | 18.4
COCCCC1CCCN1S(=O)(=O)c1ccc2c(c1)C(=O)C(=O)N2CCCCF (racemic) | 33.7 | > 500 | 184 | > 500
CCCCN1C(=O)C(=O)c2cc(S(=O)(=O)N3CCC[C@H]3COCC(F)(F)F)ccc21 | 7.47 | > 500 | 46.8 | 25.9
